# Data: paper PMC3418399 (Molecular microbiology, 2012)
# Entries after “also recorded” stand apart in the source; their conditions may differ. Like-named read-outs stand apart in the source and are kept apart here. Non-standard residues stand in square brackets, D forms with d.
# Experiments:
# human red blood cells = assay: Hemolysis; assay type: cell-based; details: for lysis of red blood cells: ≤100 μM
# [1] = tested on: human epithelial (HEp2) cells; assay: Toxicity for cultured human epithelial cells; assay type: cell-based
# [2] = molecular target: T1, CaCdr1p-mediated rhodamine 6G efflux in AD/CaCDR1 cells (Candida albicans, UniProt P43071); assay: Glucose-dependent rhodamine 6G efflux in whole cells; assay type: cell-based
# T1 sequence (P43071 whole entry, the tested form may be a part): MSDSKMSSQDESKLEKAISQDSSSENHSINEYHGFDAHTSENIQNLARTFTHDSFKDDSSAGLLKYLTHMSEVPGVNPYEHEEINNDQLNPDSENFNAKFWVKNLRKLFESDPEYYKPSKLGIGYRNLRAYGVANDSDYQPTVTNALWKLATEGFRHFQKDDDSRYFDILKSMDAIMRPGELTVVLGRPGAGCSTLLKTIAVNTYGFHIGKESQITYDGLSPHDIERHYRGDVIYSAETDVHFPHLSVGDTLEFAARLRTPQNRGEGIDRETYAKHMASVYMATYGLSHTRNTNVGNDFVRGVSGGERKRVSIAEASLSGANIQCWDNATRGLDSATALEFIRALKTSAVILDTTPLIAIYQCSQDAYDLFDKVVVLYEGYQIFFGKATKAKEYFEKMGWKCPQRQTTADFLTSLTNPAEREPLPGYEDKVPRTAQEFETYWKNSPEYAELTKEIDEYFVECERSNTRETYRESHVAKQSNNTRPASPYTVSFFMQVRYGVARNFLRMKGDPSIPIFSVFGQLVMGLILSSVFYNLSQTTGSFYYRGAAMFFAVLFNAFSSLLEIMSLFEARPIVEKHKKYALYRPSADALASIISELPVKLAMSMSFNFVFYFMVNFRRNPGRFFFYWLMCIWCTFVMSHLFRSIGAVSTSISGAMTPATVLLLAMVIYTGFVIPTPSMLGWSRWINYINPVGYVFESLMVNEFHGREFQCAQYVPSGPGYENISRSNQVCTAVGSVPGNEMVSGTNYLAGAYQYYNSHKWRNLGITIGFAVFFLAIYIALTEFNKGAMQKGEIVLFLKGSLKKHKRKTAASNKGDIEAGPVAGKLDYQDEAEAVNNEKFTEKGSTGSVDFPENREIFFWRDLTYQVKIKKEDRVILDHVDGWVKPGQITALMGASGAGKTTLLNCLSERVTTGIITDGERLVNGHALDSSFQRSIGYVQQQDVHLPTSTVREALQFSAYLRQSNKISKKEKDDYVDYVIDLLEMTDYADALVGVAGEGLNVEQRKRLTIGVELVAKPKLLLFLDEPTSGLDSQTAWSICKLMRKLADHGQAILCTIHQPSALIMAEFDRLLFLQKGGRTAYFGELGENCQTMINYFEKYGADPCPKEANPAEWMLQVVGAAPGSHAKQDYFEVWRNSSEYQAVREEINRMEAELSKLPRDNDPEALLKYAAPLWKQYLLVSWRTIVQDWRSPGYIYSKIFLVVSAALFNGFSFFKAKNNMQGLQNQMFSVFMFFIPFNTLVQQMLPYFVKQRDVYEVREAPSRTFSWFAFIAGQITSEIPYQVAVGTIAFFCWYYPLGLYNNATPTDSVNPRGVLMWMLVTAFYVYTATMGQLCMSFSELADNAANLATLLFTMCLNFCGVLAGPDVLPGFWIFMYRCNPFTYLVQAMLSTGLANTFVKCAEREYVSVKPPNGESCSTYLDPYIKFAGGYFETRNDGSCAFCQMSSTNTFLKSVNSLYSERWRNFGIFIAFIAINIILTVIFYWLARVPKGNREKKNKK
# [3] = tested on: AD/CDR1 (Wild type CaCdr1p; AD/CaCDR1B); assay: Agarose diffusion FLC chemosensitization assay; assay type: cell-based, Saccharomyces cerevisiae; details: for chemosensitization of cells overexpressing CaCdr1p to FLC: ~6 nmole/disk, FLC 40 μg ml^−1
# [4] = tested on: S. cerevisiae AD/CaCDR1 variants; assay: Spontaneous variants resistant to FLC chemosensitization; assay type: cell-based, Saccharomyces cerevisiae
# Pma1p ATPase = molecular target: T2, Pma1p ATPase (Saccharomyces cerevisiae, UniProt P05030); assay: Pma1p ATPase assay; assay type: biochemical; details: read-out: IC50 Pma1p ATPase; pH 7.0, 10 μM oligomycin
# T2 sequence (P05030 1-918): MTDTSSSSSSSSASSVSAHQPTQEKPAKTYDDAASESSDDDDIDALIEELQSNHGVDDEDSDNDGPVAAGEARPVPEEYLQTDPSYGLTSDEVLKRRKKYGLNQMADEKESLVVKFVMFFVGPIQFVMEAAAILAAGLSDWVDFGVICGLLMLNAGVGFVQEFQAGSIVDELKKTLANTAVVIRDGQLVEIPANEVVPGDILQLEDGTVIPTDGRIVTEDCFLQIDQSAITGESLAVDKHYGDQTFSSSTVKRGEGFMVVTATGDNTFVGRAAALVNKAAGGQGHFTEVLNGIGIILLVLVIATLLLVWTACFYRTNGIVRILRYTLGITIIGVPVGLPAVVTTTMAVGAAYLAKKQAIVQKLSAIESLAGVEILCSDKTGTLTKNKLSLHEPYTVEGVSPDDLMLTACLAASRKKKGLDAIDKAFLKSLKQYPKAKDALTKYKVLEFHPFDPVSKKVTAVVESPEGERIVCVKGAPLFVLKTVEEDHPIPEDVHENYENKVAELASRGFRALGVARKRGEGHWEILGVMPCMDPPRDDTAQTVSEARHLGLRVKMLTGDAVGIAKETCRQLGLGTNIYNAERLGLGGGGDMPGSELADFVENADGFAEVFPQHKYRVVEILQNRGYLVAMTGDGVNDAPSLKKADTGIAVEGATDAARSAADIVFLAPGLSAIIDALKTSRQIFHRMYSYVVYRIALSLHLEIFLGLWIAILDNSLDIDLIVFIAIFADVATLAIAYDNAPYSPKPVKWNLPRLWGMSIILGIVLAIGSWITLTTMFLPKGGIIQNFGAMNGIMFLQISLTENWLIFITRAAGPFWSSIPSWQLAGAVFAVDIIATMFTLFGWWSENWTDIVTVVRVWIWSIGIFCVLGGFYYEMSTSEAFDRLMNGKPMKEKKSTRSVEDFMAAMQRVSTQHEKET
# TM5 (CaCdr1p V674F) = assay: MIC, liquid microdilution; assay type: cell-based, Saccharomyces cerevisiae; details: TM5, V674F; RC21 and rhodamines; CSM pH 7.0, 30°C, 48 h
# [5] = molecular target: T1, CaCdr1p-mediated rhodamine 6G efflux in AD/CaCDR1 cells; details: 1.25 μM; S. cerevisiae strain overexpressing CaCdr1p; ref Holmes et al., 2008; cited from earlier work
# [6] = tested on: C. albicans strain MML33 (deleted of both copies of CDR1); assay: Agarose diffusion / checkerboard FLC chemosensitization; assay type: cell-based, Candida albicans; details: 7.5 nmole RC21
# Summary of the method: (§1)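 Agarose diffusion on C. albicans clinical isolates. Base CSM-ura with FLC at the indicated concentration was solidified with 0.6% agarose. Cells were layered over it in CSM-ura overlay (0.4% agarose plus FLC). Crude, non-HPLC-purified test peptide (7.5 nmole) was dried on a paper disk at 37 °C for 1-2 h and placed on the overlay. Plates were incubated at 30 °C for 48 h, and inhibition-zone diameters were compared with and without FLC.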
# C. albicans strain CIA4 = assay: as above; assay type: cell-based, Candida albicans; details: FLC-susceptible strain CIA4; 7.5 nmole RC21
# Summary of the method: as §1
# AD/pABC3 (Control) [7] = assay: Agarose diffusion FLC chemosensitization assay; assay type: cell-based, Saccharomyces cerevisiae; details: presence or absence of FLC at 1/4 MIC
# C. albicans MML610 = details: 0.62 μM; FLC-susceptible parental strain MML610; ref Holmes et al., 2008; cited from earlier work
# CaCdr2p = details: 1.25 μM; strain overexpressing CaCdr2p; ref Holmes et al., 2008; cited from earlier work
# AD/pABC3 (Control) [8] = assay: MIC, liquid microdilution; assay type: cell-based, Saccharomyces cerevisiae; details: AD/pABC3, Control; RC21 and rhodamines; CSM pH 7.0, 30°C, 48 h
# C. albicans MML611 = details: 0.62 μM; FLC-resistant MML611; ref Holmes et al., 2008; cited from earlier work
# [9] = tested on: AD/CDR1 (Wild type CaCdr1p); assay: MIC, liquid microdilution; assay type: cell-based, Saccharomyces cerevisiae; details: AD/CDR1, Wild type; RC21 and rhodamines; CSM pH 7.0, 30°C, 48 h
# EL4-1 (CaCdr1p Q1226K) = assay: MIC, liquid microdilution; assay type: cell-based, Saccharomyces cerevisiae; details: EL4-1, Q1226K; RC21 and rhodamines; CSM pH 7.0, 30°C, 48 h
# EL4-2 (CaCdr1p Q1226R) = assay: MIC, liquid microdilution; assay type: cell-based, Saccharomyces cerevisiae; details: EL4-2, Q1226R; RC21 and rhodamines; CSM pH 7.0, 30°C, 48 h
# [10] = tested on: AD/pABC3 or AD/CaCDR1 cells; assay: Rhodamine 6G uptake in de-energised cells; assay type: cell-based, Saccharomyces cerevisiae; details: concentrations <20 μM
# Summary of the method: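 Host S. cerevisiae and Cdr1p-expressing cells were harvested at log phase, washed, and suspended in 50 mM HEPES-NaOH pH 7.0. They were de-energised with 5 mM 2-deoxyglucose (30 °C, 30 min), then given 15 μM R6G ± test peptide at OD600 1.0. Samples taken at time intervals were boiled 10 min in SDS/mercaptoethanol/Tris pH 6.8 lysis buffer. Released R6G was quantified fluorimetrically against a standard curve in lysis buffer.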
# EL3 (CaCdr1p Q714K) = assay: MIC, liquid microdilution; assay type: cell-based, Saccharomyces cerevisiae; details: EL3, Q714K; RC21 and rhodamines; CSM pH 7.0, 30°C, 48 h
# EL6 (CaCdr1p Q1445R) = assay: MIC, liquid microdilution; assay type: cell-based, Saccharomyces cerevisiae; details: EL6, Q1445R; RC21 and rhodamines; CSM pH 7.0, 30°C, 48 h
# EL1/TM2 (CaCdr1p G547R) = assay: MIC, liquid microdilution; assay type: cell-based, Saccharomyces cerevisiae; details: EL1/TM2, G547R; RC21 and rhodamines; CSM pH 7.0, 30°C, 48 h
# Cdr1p ATPase = Cdr1p ATPase (Candida albicans, UniProt P43071); assay: CaCdr1p ATPase inhibition assay; assay type: biochemical
# Cdr1p ATPase, sequence (P43071 whole entry): as the sequence (P43071 whole entry, the tested form may be a part) above
compound,measurement,setting,value
C[C@@H]1[C@H](O)[C@@H](C)/C=C/C=C/C=C/C=C/C=C/C=C/C=C/[C@H](O[C@@H]2O[C@H](C)[C@@H](O)[C@H](N)[C@@H]2O)C[C@@H]2O[C@](O)(C[C@@H](O)C[C@@H](O)[C@H](O)CC[C@@H](O)C[C@@H](O)CC(=O)O[C@H]1C)C[C@H](O)[C@H]2C(=O)O [Amphotericin B],concentration causing complete lysis of red blood cells,human red blood cells; human,3 µM
same,concentration rendering human epithelial cells inviable,[1]; human,15 µM
D-NH2-FFKW(Mtr)QRRR-CONH2 [RC21v1],concentration required to obtain a significant effect on R6G efflux,"[2]; effect independent of glucose, non-specific membrane permeabilization",At least 40 μM
same,chemosensitization of CaCdr1p-dependent FLC resistance,"[3]; agarose diffusion assays, amount not stated (partly data not shown)",ineffective
same,chemosensitization of cells overexpressing CaCdr1p to FLC,[3]; agarose diffusion,inactive
RC21v2: HPLC-purified RC21 derivative with a single Mtr group attached to one of its three C-terminal arginine residues (FFKWQRRR),Resistance to FLC chemosensitization,"[4]; variant R1, Q714K, External loop 3",High
same,Resistance to FLC chemosensitization,"[4]; variant R2, Q1445K, External loop 6",High
same,Resistance to FLC chemosensitization,"[4]; variant R3, Q1226K, External loop 4",High
same,Resistance to FLC chemosensitization,"[4]; variant R4, Q1226K, External loop 4",High
same,inhibition of glucose-dependent R6G efflux,"[2]; 1.25 μM, after 5 minutes of preincubation",fully inhibited
same,IC50,Pma1p ATPase,5 µM
same,lysis of red blood cells,human red blood cells,did not lyse; also recorded: did not hemolyse
same,chemosensitization of yeast over-expressing CaCdr1p to FLC,"[3]; ~5.5 nmol per disk, agarose diffusion",chemosensitized
same,chemosensitization of cells overexpressing CaCdr1p to FLC,[3]; agarose diffusion,chemosensitized
same,effect on growth or viability of a human epithelial cell line,[1]; 100 μM (≤100 μM in Fig. 7 legend),did not affect; also recorded: did not kill
"D-NH2-FFKWQRRR-CONH2 + Mtr (H-[dF][dF][dK][dW][dQ][dR][dR][dR]-NH2; also: + Mtr, position not given here) [RC21]",MIC,TM5 (CaCdr1p V674F),20 µM
same,inhibition of glucose-dependent R6G efflux,[5],90%
same,effect on FLC susceptibility,[6],minor effect
same,effect on FLC susceptibility,C. albicans strain CIA4,conferred increased FLC susceptibility
same,Resistance to FLC chemosensitization,"[4]; variant C1, Q1226K, External loop 4",High
same,Resistance to FLC chemosensitization,"[4]; variant C2, G547R, TMD1, TMS2",High
same,Resistance to FLC chemosensitization,"[4]; variant E1, V674F, TMD1, TMS5",Moderate
same,Resistance to FLC chemosensitization,"[4]; variant E2, V674F, TMD1, TMS5",Moderate
same,Resistance to FLC chemosensitization,"[4]; variant F1, Q1226K, External loop 4",High
same,Resistance to FLC chemosensitization,"[4]; variant F2, Q1226K, External loop 4",High
same,Resistance to FLC chemosensitization,"[4]; variant F3, Q714K, External loop 3",High
same,Resistance to FLC chemosensitization,"[4]; variant HE2, Q1226R, External loop 4",High
same,effect on growth of strain AD/pABC3,AD/pABC3 (Control) [7],no effect
same,inhibition of glucose-dependent R6G efflux,C. albicans MML610,detectably inhibited
same,effect on glucose-dependent R6G efflux,CaCdr2p,no effect
same,MIC,AD/pABC3 (Control) [8],>20 µM
same,inhibition of glucose-dependent R6G efflux,C. albicans MML611,90%
same,MIC,[9],20 µM
same,IC50,Pma1p ATPase,5 µM
same,MIC,EL4-1 (CaCdr1p Q1226K),20 µM
same,lysis of red blood cells,human red blood cells,did not lyse; also recorded: did not hemolyse
same,MIC,EL4-2 (CaCdr1p Q1226R),20 µM
same,inhibition of FLC resistance mediated by over-expression in S. cerevisiae of CaCdr1p,"[3]; crude RC21 6 nmole/disk, FLC at 1/4 MIC",inhibited FLC resistance
same,effect on the rate of uptake of R6G,[10],no significant effect
same,MIC,EL3 (CaCdr1p Q714K),20 µM
same,MIC,EL6 (CaCdr1p Q1445R),20 µM
same,MIC,EL1/TM2 (CaCdr1p G547R),20 µM
same,increase in potency against CaCdr1p ATPase activity during deconvolution,Cdr1p ATPase; IC50 = 20 → 1.3 μM,16 fold
same,mode of inhibition of CaCdr1p ATPase,Cdr1p ATPase; preincubation of membranes with ATP,not a competitive inhibitor
